Blank lines part the entries; values can stand above or below the molecule they belong to.
Assays:
[1] = target: T1, ERRα (Homo sapiens, UniProt P11474); experiment: ERRα degradation in MCF-7 cells by immunoblotting; type: cell-based
T1 sequence (P11474 1-423): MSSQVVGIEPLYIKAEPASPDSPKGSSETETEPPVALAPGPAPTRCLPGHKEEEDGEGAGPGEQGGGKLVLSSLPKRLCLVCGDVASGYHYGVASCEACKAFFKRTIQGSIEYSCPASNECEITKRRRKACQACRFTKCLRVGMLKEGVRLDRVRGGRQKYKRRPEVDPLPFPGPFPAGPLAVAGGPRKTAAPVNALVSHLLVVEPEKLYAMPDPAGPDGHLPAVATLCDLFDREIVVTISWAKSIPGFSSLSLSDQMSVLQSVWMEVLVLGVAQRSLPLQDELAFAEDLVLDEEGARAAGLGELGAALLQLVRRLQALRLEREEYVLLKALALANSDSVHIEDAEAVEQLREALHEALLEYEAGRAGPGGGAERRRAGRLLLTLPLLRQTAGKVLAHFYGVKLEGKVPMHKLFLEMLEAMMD
Outline: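 MCF7 cells were grown in DMEM/F12 + 10% FBS at 37 °C, 5% CO₂. They were seeded at 70% confluency, attached overnight, then treated with test compound for 8 h. An optional 1 h pretreatment with 1 μM epoxomicin preceded compound. Lysates were BCA-normalised, run on 4–12% gels, transferred to PVDF, milk-blocked and probed overnight with anti-ERRα.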

[2] = target: T2, RIPK2 (Homo sapiens, UniProt O43353); experiment: Expression proteomics in THP-1 cells; type: cell-based; settings: THP-1, 30 nM, 6, 18 and 24 h
[3] = target: T3, MAPKAPK3 (Homo sapiens, UniProt Q16644); experiment: Kinobeads competition binding; settings: below the limit of detection
[4] = test system: RIPK3, ABL and TESK; experiment: Expression proteomics in THP-1 cells; type: cell-based, human; settings: THP-1, 30 nM
Outline: (§1)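 THP-1 cells were seeded at 3 × 10⁶ cells/well in RPMI1640 + 10% heat-inactivated FBS. They were exposed to 30 nM test compound for 6, 18 or 24 h; the 18 h arm was run in biological duplicate. Cells were collected on ice, washed twice in cold PBS, snap-frozen and SDS-lysed. Proteins were reduced, alkylated, gel-separated, trypsin-digested and quantified proteome-wide by LC-MS/MS.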

[5] = target: VHL complex (Homo sapiens, UniProt P40337); experiment: Competitive binding fluorescence polarization vs HIF1α-derived peptide
[6] = target: RIPK2 (Homo sapiens, UniProt O43353+P40337); experiment: In vitro ubiquitination in reconstituted E1-E2-VHL cascade; type: biochemical
Outline: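 Three-stage reaction at room temperature. First, RIPK2 (500 nM final) was autophosphorylated with [³²P]γ-ATP for 10 min in Tris/KCl/Mg/Mn/DTT buffer, pH 7.5. Ubiquitination buffer (2 mM ATP) was then added with VHL (250 nM final) and test compound at various concentrations. Separately, UbE1 (25 nM), Ubc4 (250 nM) and ubiquitin (116 μM) were precharged. The mixtures were combined and quenched over time. ³²P was converted to moles of RIPK2 (five phosphopeptides) and compared with moles of compound.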

[7] = test system: THP-1 cells; experiment: Cellular toxicity; type: cell-based, human; settings: any concentration, Supplementary Fig. 7
[8] = target: VHL-RIPK2 ternary complex (Homo sapiens, UniProt O43353+P40337); type: binding; settings: THP-1 lysate
Outline: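 THP-1 lysate in Tris/glycerol/MgCl₂/NaCl/vanadate/0.008% NP40 buffer was adjusted to 5 mg ml⁻¹. Lysate (10 mg protein) was incubated with compound at 3, 30 or 300 nM, or DMSO, for 2 h at 4 °C. It was then captured for 2 h at 4 °C on anti-VHL or IgG1κ control agarose beads. Eluates were analysed by immunoblot and LC-MS, as log₂ fold changes over replicates (≥2 unique peptides).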

[9] = test system: HIF1α; experiment: ODD-luciferase assay of HIF1α processing by VHL; type: cell-based
[10] = target: T3, MAPKAPK3; experiment: Expression proteomics in THP-1 cells; type: cell-based; settings: THP-1, 30 nM; of ~7,000 proteins only RIPK2 and MAPKAPK3
Outline: as §1

[11] = target: T2, RIPK2; experiment: RIPK2 degradation in THP-1 monocytes by immunoblotting; type: cell-based
Outline: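 THP-1 cells were cultured in RPMI 1640 + 10% FBS at 37 °C, 5% CO₂. Cells (5 × 10⁶) were treated with a dose range for 16 h, or at 30 nM for a time course. Options were a 1 h pretreatment with 1 μM epoxomicin, or washout after 4 h with PBS washes and fresh medium. RIPK2 was detected by western blot.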

[12] = target: T4, ERRα (Mus musculus, UniProt O08580); experiment: In vivo ERRα knockdown in mouse tissues, western blotting; settings: mice, 100 mg/kg i.p. every 8 h, four doses, ~5 h after last dose, vs vehicle
T4 sequence (O08580 1-422): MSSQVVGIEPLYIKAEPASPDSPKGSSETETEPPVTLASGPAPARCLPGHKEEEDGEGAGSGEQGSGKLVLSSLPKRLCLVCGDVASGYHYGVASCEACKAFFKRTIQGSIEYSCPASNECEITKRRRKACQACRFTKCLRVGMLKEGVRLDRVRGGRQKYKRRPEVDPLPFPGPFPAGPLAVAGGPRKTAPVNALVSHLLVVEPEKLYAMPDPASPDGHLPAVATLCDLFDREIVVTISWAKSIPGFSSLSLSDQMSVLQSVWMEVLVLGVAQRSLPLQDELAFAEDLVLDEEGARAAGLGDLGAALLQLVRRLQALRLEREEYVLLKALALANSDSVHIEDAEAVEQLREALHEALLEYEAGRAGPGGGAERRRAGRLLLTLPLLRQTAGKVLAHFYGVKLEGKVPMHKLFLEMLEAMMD

[13] = target: T1, ERRα; experiment: In vivo ERRα knockdown in MDA-MB-231 tumor xenografts in mice, western blotting; settings: 100 mg/kg i.p. every 8 h, four doses, ~5 h after last dose, vs vehicle
[14] = target: T5, BCR (Homo sapiens, UniProt P11274); experiment: Expression proteomics in MCF-7 cells; type: cell-based; settings: MCF-7, 500 nM, prolonged incubation, P < 0.05
T5 sequence (P11274 1-1271): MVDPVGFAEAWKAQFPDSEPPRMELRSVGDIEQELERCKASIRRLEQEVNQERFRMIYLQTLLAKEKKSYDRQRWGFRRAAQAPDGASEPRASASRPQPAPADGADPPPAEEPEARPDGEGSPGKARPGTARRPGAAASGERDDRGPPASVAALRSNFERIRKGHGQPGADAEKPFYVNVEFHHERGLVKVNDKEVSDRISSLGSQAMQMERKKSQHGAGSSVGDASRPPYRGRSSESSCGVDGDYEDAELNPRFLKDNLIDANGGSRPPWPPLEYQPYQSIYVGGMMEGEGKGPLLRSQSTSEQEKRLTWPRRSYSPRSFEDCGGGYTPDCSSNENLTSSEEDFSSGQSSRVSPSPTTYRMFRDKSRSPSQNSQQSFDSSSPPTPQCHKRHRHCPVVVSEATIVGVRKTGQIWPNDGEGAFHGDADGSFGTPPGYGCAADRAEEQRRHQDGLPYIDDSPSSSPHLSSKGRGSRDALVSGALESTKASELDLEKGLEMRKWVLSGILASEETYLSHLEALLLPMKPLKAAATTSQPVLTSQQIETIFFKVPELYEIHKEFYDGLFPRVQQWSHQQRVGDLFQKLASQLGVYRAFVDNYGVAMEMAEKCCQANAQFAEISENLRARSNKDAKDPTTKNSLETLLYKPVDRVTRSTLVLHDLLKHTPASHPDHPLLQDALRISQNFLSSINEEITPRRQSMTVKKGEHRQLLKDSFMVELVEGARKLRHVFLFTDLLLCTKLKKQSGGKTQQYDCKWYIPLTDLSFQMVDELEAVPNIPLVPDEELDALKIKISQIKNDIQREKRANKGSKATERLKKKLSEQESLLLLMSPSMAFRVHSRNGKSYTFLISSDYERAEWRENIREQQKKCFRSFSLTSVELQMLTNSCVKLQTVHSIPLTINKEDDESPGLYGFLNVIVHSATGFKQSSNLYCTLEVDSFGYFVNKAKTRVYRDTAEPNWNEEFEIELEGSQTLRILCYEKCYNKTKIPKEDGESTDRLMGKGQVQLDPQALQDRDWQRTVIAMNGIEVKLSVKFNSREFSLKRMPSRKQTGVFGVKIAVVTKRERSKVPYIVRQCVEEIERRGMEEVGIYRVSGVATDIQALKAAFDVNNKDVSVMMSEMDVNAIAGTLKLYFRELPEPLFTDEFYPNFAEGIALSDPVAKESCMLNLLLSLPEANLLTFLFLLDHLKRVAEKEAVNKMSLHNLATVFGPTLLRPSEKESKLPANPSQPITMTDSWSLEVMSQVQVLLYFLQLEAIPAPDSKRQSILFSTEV
Outline: (§2)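 MCF-7 cells were plated 1 day before treatment at 1 × 10⁶ cells/well in MEM + 10% FBS + 1% NEAA + sodium pyruvate. They were treated in biological duplicate for the indicated times, scraped into ice-cold PBS and lysed in 2% SDS (95 °C, 3 min). Benzonase digestion followed (37 °C, 1.5 h), then BCA. Proteins were reduced with DTT, alkylated with iodoacetamide, gel-separated, trypsin-digested and quantified by LC-MS/MS.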

[15] = target: T1, ERRα; experiment: Expression proteomics in MCF-7 cells; type: cell-based; settings: MCF-7, 100 nM and 500 nM, 4, 8 or 24 h
Outline: as §2

- reduction of ERRα protein levels ([1]; MCF-7, at concentrations at which the active PROTAC reduced ERRα levels by 50%): ~ 20%
SMILES: COc1cc(/C=C2\SC(=O)N(CCOCCC(=O)N[C@H](C(=O)N3C[C@@H](O)C[C@H]3C(=O)NCc3ccc(-c4scnc4C)cc3)C(C)(C)C)C2=O)ccc1Oc1ccc(C#N)cc1C(F)(F)F [PROTAC_ERRα_epi]

SMILES: Cc1ncsc1-c1ccc(CNC(=O)[C@@H]2C[C@@H](O)CN2C(=O)[C@@H](NC(=O)COCCOCCOCCOCCOc2cc3nccc(Nc4ccc5scnc5c4)c3cc2S(=O)(=O)C(C)(C)C)C(C)(C)C)cc1 [PROTAC_RIPK2]
- RIPK2 levels [2]: induced the degradation of RIPK2 from 6 h onwards
- Kd [3]: > 3000 nM
- levels of other kinases bound (RIPK3, ABL and TESK) [4]: not degraded
- IC50 ([5]; competition with HIF1α-derived peptide for VHL complex): 660 nM
- stoichiometry (modified RIPK2 to PROTAC) ([6]; 2.0 pmol PROTAC, final time point): 2.0
- modified RIPK2 ([6]; 2.0 pmol PROTAC, final time point (35 min), 500 nM RIPK2): 4.0 pmol
- cellular toxicity [7]: No cellular toxicity
- co-recruitment of RIPK2 over background ([8]; 30 nM): up to 16 fold
- change of RIPK2 enrichment ([8]; 300 nM versus 30 nM): reduced by two-fold
- stabilization of HIF1α (ODD-luciferase) ([9]; 30 μM): modest stabilization of HIF1α
- effect on ODD-luciferase levels ([9]; concentrations up to 3 μM): no effect
- MAPKAPK3 levels [10]: significantly degraded
- window between RIPK2 degradation and modulation of endogenous VHL function ([11]; RIPK2 degradation vs ODD-luciferase): > 1,000 fold
- earliest time at which RIPK2 degradation was observed ([11]; THP-1, 30 nM): 1 h
- time at which RIPK2 degradation was nearly complete ([11]; THP-1, 30 nM): 4 h
- time for protein levels to recover to pre-treatment levels after removal ([11]; THP-1, 4 h pretreatment with 30 nM, washout): ≤ 24 h
- RIPK2 protein levels at high concentration (hook effect) ([11]; THP-1, 16 h, 30 μM): returning to basal levels
- Dmax ([11]; THP-1, 16 h, at concentrations of 10 nM and higher): > 95%

- binding to VHL ([5]; concentrations up to 10 μM): no binding to VHL
- ubiquitination of RIPK2 ([6]; any concentration (50, 100, 200 nM), up to 35 min): unable to induce ubiquitination
- degradation of RIPK2 ([11]; THP-1 cells, Supplementary Fig. 6f): no degradation of RIPK2
SMILES: Cc1ncsc1-c1ccc(CNC(=O)[C@H]2C[C@H](O)CN2C(=O)[C@@H](NC(=O)COCCOCCOCCOCCOc2cc3nccc(Nc4ccc5scnc5c4)c3cc2S(=O)(=O)C(C)(C)C)C(C)(C)C)cc1 [PROTAC_RIPK2_epi]
- RIPK2 levels [2]: neither the PROTAC_RIPK2_epi nor the RIPK2 ligand affected RIPK2 levels
- enrichment of RIPK2 in VHL immunoprecipitate [8]: did not influence the immune-captured proteins or enrich RIPK2 levels

- reduction of ERRα levels in heart [12]: approximately 44%
- reduction of ERRα levels in kidney [12]: approximately 44%
- reduction of ERRα levels in MDA-MB-231 tumors [13]: ~39%
- BCR levels [14]: downregulated
- ERRα levels [15]: decreased levels of ERRα
- decrease in normalized ERRα levels ([1]; MCF-7, 1 h pretreatment with 1 μM epoxomicin): 5%
- maximal level of degradation (Dmax) ([1]; MCF-7 cells, 8 h): 86%
- stabilization of HIF1α (ODD-luciferase) ([9]; concentrations up to 30 μM): did not stabilize HIF1α
SMILES: COc1cc(/C=C2\SC(=O)N(CCOCCC(=O)N[C@H](C(=O)N3C[C@H](O)C[C@H]3C(=O)NCc3ccc(-c4scnc4C)cc3)C(C)(C)C)C2=O)ccc1Oc1ccc(C#N)cc1C(F)(F)F [PROTAC_ERRα]

Reference: article PMC4629852 (Nature chemical biology, 2015)
